Experiments:
[1] = target: Melanin-concentrating hormone receptor (Homo sapiens, UniProt Q969V1+Q99705); test: Inhibition of Melanin-concentrating hormone (MCH) mediated [Ca2+] release in IMR-32 cells; format: functional, cell-based
[2] = target: Melanin-concentrating hormone receptor 1 (Homo sapiens) (UniProt Q99705); test: Inhibitory concentration against human Melanin-concentrating hormone receptor 1 expressed in IMR-32 cells using [125I]MCH
Mus musculus [3] = test: Body weight of the mice after treatment with the compound (30 mg/kg, p.o.) on day 0 (Vehicle=45.0 1 0.7); format: functional
Mus musculus [4] = test: Body weight of the mice after treatment with the compound (100 mg/kg, p.o.) on day 0 (Vehicle=45.0 1 0.7); format: functional
Mus musculus [5] = test: Body weight of the mice after treatment with the compound (30 mg/kg, p.o.) on day 14 (Vehicle=46.9 1 0.8); format: functional
Mus musculus [6] = test: Body weight of the mice after treatment with the compound (100 mg/kg, p.o.) on day 14 (Vehicle=46.9 1 0.8); format: functional
Mus musculus [7] = test: Percent change of mice body weight after treatment with the compound (30 mg/kg, p.o.) to that of vehicle; format: functional
Mus musculus [8] = test: Percent change of mice body weight after treatment with the compound (100 mg/kg, p.o.) to that of vehicle; format: functional
Mus musculus [9] = test: Compound (100 mg/kg, bid) tested for reduction of fat mass in mice (vehicle=22.1); format: functional
Mus musculus [10] = test: Mean cumulative food intake of mice on day 1 after treatment with compound at 30 mg/kg; n=12; format: functional
Procedure, shortened: (§1)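 Chronic study in DIO mice fed a 60 kcal % fat diet ad libitum, dosed by oral gavage bid for 14 days at 30 or 100 mg/kg in 1% Tween 80/water (4 mL/kg). Food weighed on the first day and periodically thereafter. Cumulative intake reported on days 1, 5, 7, 11 and 14; mean ± SEM, n = 12.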

Mus musculus [11] = test: Mean cumulative food intake of mice on day 5 after treatment with compound at 30 mg/kg; n=12; format: functional; procedure, shortened: as §1
Mus musculus [12] = test: Mean cumulative food intake of mice on day 7 after treatment with compound at 30 mg/kg; n=12; format: functional; procedure, shortened: as §1
Mus musculus [13] = test: Mean cumulative food intake of mice on day 1 after treatment with compound at 100 mg/kg; n=12; format: functional; procedure, shortened: as §1
Mus musculus [14] = test: Mean cumulative food intake of mice on day 11 after treatment with compound at 30 mg/kg; n=12; format: functional; procedure, shortened: as §1
Mus musculus [15] = test: Mean cumulative food intake of mice on day 14 after treatment with compound at 30 mg/kg; n=12; format: functional; procedure, shortened: as §1
Mus musculus [16] = test: Mean cumulative food intake of mice on day 5 after treatment with compound at 100 mg/kg; n=12; format: functional; procedure, shortened: as §1
Mus musculus [17] = test: Mean cumulative food intake of mice on day 7 after treatment with compound at 100 mg/kg; n=12; format: functional; procedure, shortened: as §1
Mus musculus [18] = test: Mean cumulative food intake of mice on day 11 after treatment with compound at 100 mg/kg; n=12; format: functional; procedure, shortened: as §1
Mus musculus [19] = test: Mean cumulative food intake of mice on day 14 after treatment with compound at 100 mg/kg; n=12; format: functional; procedure, shortened: as §1
[20] = Maximum brain compound (10mg/kg, p.o.) concentration in diet-induced obese mice; format: ADME, organism-based; set-up: dose 10 mg/kg, route oral; conditions: mouse, po
[21] = Maximum plasma compound (10 mg/kg, p.o.) concentration in diet-induced obese mice; format: ADME, organism-based; set-up: dose 10 mg/kg, route oral; conditions: mouse, po
[22] = Area under curve in diet-induced obese mice brain at 10 mg/kg (p.o.) concentration; n=3; format: ADME, organism-based; set-up: dose 10 mg/kg, route oral; conditions: mouse, in vivo, po
[23] = Area under curve in diet-induced obese mice plasma at 10 mg/kg (p.o.) concentration; n=3; format: ADME, organism-based; set-up: dose 10 mg/kg, route oral; conditions: mouse, in vivo, po
[24] = Area under curve in diet-induced obese mice brain at 10 mg/kg (p.o.) concentration; format: ADME, organism-based; set-up: dose 10 mg/kg, route oral; conditions: mouse, in vivo, po
[25] = Area under curve in diet-induced obese mice plasma at 10 mg/kg (p.o.) concentration; format: ADME, organism-based; set-up: dose 10 mg/kg, route oral; conditions: mouse, in vivo, po
[26] = target: Melanin-concentrating hormone receptor 1 (Homo sapiens) (UniProt Q99705); test: Inhibitory concentration against Melanin-concentrating hormone receptor 1 in human IMR-32 cells
Mus musculus [27] = test: Body weight of the mice after treatment with the compound (10 mg/kg, p.o.) on day 0 (Vehicle=45.0 1 0.7); n=12; format: functional
Mus musculus [28] = test: Body weight of the mice after treatment with the compound (10 mg/kg, p.o.) on day 14 (Vehicle=46.9 1 0.8); n=12; format: functional
Mus musculus [29] = test: Percent change of mice body weight after treatment with the compound (10 mg/kg, p.o.) to that of vehicle; n=12; format: functional
Mus musculus [30] = test: Mean cumulative food intake of mice on day 1 after treatment with compound at 10 mg/kg; n=12; format: functional
Procedure, shortened: (§2)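 DIO mice, kept on a high-fat diet (60 kcal % fat, 5.2 kcal/g) for about 16 weeks with ad libitum feeding. Given 10 mg/kg po by gavage qd for 14 days in 1% Tween 80/water at 4 mL/kg, alongside vehicle. Food weighed on the first day and periodically thereafter; cumulative intake reported at days 1, 5, 7, 11 and 14. Mean ± SEM, n = 12.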

Mus musculus [31] = test: Mean cumulative food intake of mice on day 5 after treatment with compound at 10 mg/kg; n=12; format: functional; procedure, shortened: as §2
Mus musculus [32] = test: Mean cumulative food intake of mice on day 7 after treatment with compound at 10 mg/kg; n=12; format: functional; procedure, shortened: as §2
Mus musculus [33] = test: Mean cumulative food intake of mice on day 11 after treatment with compound at 10 mg/kg; n=12; format: functional; procedure, shortened: as §2
Mus musculus [34] = test: Mean cumulative food intake of mice on day 14 after treatment with compound at 10 mg/kg; n=12; format: functional; procedure, shortened: as §2

CC(C)CNCCn1ncc2cc(NC(=O)Nc3ccc(Oc4ccccc4)cc3)ccc21
IC50 [1]: 0.751 µM | IC50 [2]: 1.8 nM

O=C(Nc1ccc(Oc2ccccc2)cc1)Nc1ccc2c(cnn2CCN2CCC(O)CC2)c1
IC50 [1]: > 10 µM | IC50 [2]: 6130 nM

O=C(Nc1ccc(OCc2ccccc2)cc1)Nc1ccc2cnn(CCN3CCCC3)c2c1
IC50 [1]: 7.14 µM | IC50 [2]: 113 nM

O=C(Nc1ccc(Oc2ccccc2)cc1)Nc1ccc2c(cnn2CCNC2CCCC2)c1
IC50 [1]: 0.147 µM | IC50 [2]: 2.4 nM

NC(=O)C1CCN(CCCn2ncc3cc(NC(=O)Nc4ccc(Oc5ccccc5)cc4)ccc32)CC1
IC50 [1]: 2.88 µM | IC50 [2]: 40.6 nM

O=C(Nc1ccc2cnn(CCN3CCCC3)c2c1)NC1CCN(Cc2ccccc2)CC1
IC50 [1]: > 10 µM | IC50 [2]: 4510 nM

COC[C@@H]1CCCN1CCCn1ncc2cc(NC(=O)Nc3ccc(Oc4ccccc4)cc3)ccc21
IC50 [1]: 1.177 µM | IC50 [2]: 82.9 nM

O=C(Nc1ccc(OCc2ccccc2)cc1)Nc1ccc2c(cnn2CCN2CCCC2)c1
IC50 [1]: > 10 µM | IC50 [2]: 41.3 nM

O=C(Nc1ccc(Oc2ccccc2)cc1)Nc1ccc2c(cnn2CCN2CCCC2)c1
Body weight (Mus musculus [3]): 42.3 g | Body weight (Mus musculus [4]): 42.5 g | Body weight (Mus musculus [5]): 42.3 g | Body weight (Mus musculus [6]): 36.3 g | Change in body weight (Mus musculus [7]): -3.41% | Change in body weight (Mus musculus [8]): -17.1% | Activity (Mus musculus [9]): 16.6 g | Activity (Mus musculus [10]): 3 | Activity (Mus musculus [11]): 11.2 | Activity (Mus musculus [12]): 20.1 | Activity (Mus musculus [13]): 2.17 | Activity (Mus musculus [14]): 32.4 | Activity (Mus musculus [15]): 39.8 | Activity (Mus musculus [16]): 7.86 | Activity (Mus musculus [17]): 13.6 | Activity (Mus musculus [18]): 23.6 | Activity (Mus musculus [19]): 29.4 | Cmax [20]: 260 ng/g | Cmax [21]: 246 ng/mL | AUC [22]: 1.43 µg/h/g | AUC [23]: 5.35 µg/h/g

O=c1n(-c2ccc(Oc3ccccc3)cc2)ccn1-c1ccc2c(cnn2CCN2CCCC2)c1
IC50 [1]: 0.654 µM | Cmax [20]: 183 ng/g | Cmax [21]: 543 ng/mL | AUC [22]: 1.71 µg/h/g | AUC [23]: 1.35 µg/h/mL | IC50 [2]: 5.9 nM

O=C(Nc1ccc(Oc2ccccc2)cc1)Nc1ccc2c(cnn2CCCN2CCC(O)CC2)c1
IC50 [1]: 0.894 µM | IC50 [2]: 91.5 nM

O=C(NCc1ccc(Oc2ccccc2)cc1)Nc1ccc2c(cnn2CCN2CCCC2)c1
IC50 [1]: > 10 µM | IC50 [2]: 508 nM

O=C(NCc1ccc(Oc2ccccc2)cc1)Nc1ccc2cnn(CCN3CCCC3)c2c1
IC50 [1]: 0.626 µM | IC50 [2]: 78.5 nM

O=C(Nc1ccc(Oc2ccccc2)cc1)Nc1ccc2c(cnn2CCN2CCC(F)(F)C2)c1
IC50 [1]: > 10 µM | IC50 [2]: 305 nM

O=C(Cc1ccc(OCc2ccccc2)cc1)Nc1ccc2cnn(CCN3CCCC3)c2c1
IC50 [1]: 0.011 µM | Cmax [21]: 596 ng/mL | AUC [24]: 1.33 µg·h/g | AUC [25]: 2.12 µg/h/mL | IC50 [26]: 1.4 nM

O=C(Nc1ccc(OCc2ccccc2)cc1)Nc1cccc2c1cnn2CCN1CCCC1
IC50 [1]: > 10 µM | IC50 [2]: 1050 nM

O=C(Nc1ccc(Oc2ccccc2)cc1)Nc1cccc2c1cnn2CCN1CCCC1
IC50 [1]: > 10 µM | IC50 [2]: 1850 nM

O=C(CNCc1ccc(Oc2ccccc2)cc1)Nc1ccc2ccn(CCN3CCCC3)c2c1
IC50 [1]: 1.81 µM | AUC [24]: 0.674 µg·h/g | AUC [25]: 1.16 µg/h/mL | IC50 [26]: 299 nM

O=C1N(c2ccc(Oc3ccccc3)cc2)CCN1c1ccc2c(cnn2CCN2CCCC2)c1
IC50 [1]: 1.12 µM | IC50 [2]: 19.8 nM

CCN[C@@H](C)Cc1cccc(C(F)(F)F)c1 [DEXFENFLURAMINE]
Body weight (Mus musculus [27]): 42.7 g | Body weight (Mus musculus [28]): 39.8 g | Change in body weight (Mus musculus [29]): 9.12% | Activity (Mus musculus [30]): 0.89 | Activity (Mus musculus [31]): 8.44 | Activity (Mus musculus [32]): 17.8 | Activity (Mus musculus [33]): 31.1 | Activity (Mus musculus [34]): 39.9

NC(=O)C1CCN(CCn2ncc3cc(NC(=O)Nc4ccc(Oc5ccccc5)cc4)ccc32)CC1
IC50 [1]: 0.171 µM | IC50 [2]: 134 nM

O=C(Nc1ccc(Oc2ccccc2)cc1)Nc1ccc2cnn(CCN3CCCC3)c2c1
IC50 [1]: > 10 µM | IC50 [2]: 581 nM

O=C(NCCc1ccc(Oc2ccccc2)cc1)Nc1ccc2c(cnn2CCN2CCCC2)c1
IC50 [1]: > 10 µM | IC50 [2]: 545 nM

COC[C@@H]1CCCN1CCn1ncc2cc(NC(=O)Nc3ccc(Oc4ccccc4)cc3)ccc21
IC50 [1]: 0.516 µM | IC50 [2]: 38.7 nM

O=C(NCCc1ccc(Oc2ccccc2)cc1)Nc1ccc2cnn(CCN3CCCC3)c2c1
IC50 [1]: 0.178 µM | Cmax [21]: 86 ng/mL | AUC [22]: 0 µg/h/g | AUC [23]: 0.335 µg/h/g | IC50 [2]: 34.3 nM
